For one assay, the target named is Integrin alpha-5/beta-1 (Homo sapiens, UniProt P05556+P08648). Put plainly: Inhibition of fibronectin binding to soluble alpha5beta1 integrin (unknown origin) after 1 hr by ELISA. In kind it is protein-complex assay. (In general: An ELISA detects its analyte on a solid surface through an enzyme-linked reagent.)
Another assay concerns the target Integrin alpha-V/beta-3 (Homo sapiens, UniProt P05106+P06756). Put plainly: Inhibition of vitronectin binding to human alphaVbeta3 integrin after 1 hr by ELISA. In kind it is protein-complex assay. The method in brief: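 Plates coated overnight at 4 °C with vitronectin 1.0 μg/mL in carbonate buffer pH 9.6, blocked 1 h with TSB (Ca2+, Mg2+, Mn2+, 1% BSA). Soluble human αvβ3 (final 1.0 μg/mL) with inhibitor (final 0.128–400 nM) 1 h at room temperature; detection by anti-CD51/61 then peroxidase secondary, absorbance 405 nm. Duplicates; IC50 from curve inflection point; internal standard per plate.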

Assay [1] deals with U-87 MG. Put plainly: Antiproliferative activity against human U87MG cells after 72 hrs by MTS assay. (In general: Tetrazolium dyes change colour on reduction, which living cells bring about.)
In assay [2] the test system is T98G. Put plainly: Antiproliferative activity against human T98G cells harboring p53 mutant at micromolar concentration after 72 hrs by MTS assay. Format: functional, cell-based. An outline of the steps:
(§1)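 Cells seeded ~5000 cells/cm2, after 24 h medium replaced with compound in DMSO (DMSO 1% v/v in controls), alone or in combination at 100 nM each, or concentration series (U87MG 1–100 nM). 72 h exposure; proliferation read by MTS, expressed as % of DMSO control (mean ± SEM, N = 3); IC50 from sigmoid dose–response fit.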

In assay [3] the test system is T98G. Kind of assay: Antiproliferative activity against human T98G cells harboring p53 mutant at nanomolar concentration after 72 hrs by MTS assay. Format: functional, cell-based. The method in brief:
as §1

Assay [4] has as its system U-87 MG. Put plainly: Anti-invasive activity in human U87MG cells at 10 uM after 24 hrs by transwell assay. In kind it is functional, U-87MG ATCC. An outline of the steps: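 U87MG cells suspended in serum-free medium (60,000 cells), treated at 10 μM (each agent at 10 μM when combined), placed in upper chamber of Matrigel-coated (0.32 mg/mL) transwell; lower chamber RPMI with 10% FBS. Invasion 24 h at 37 °C; cells on lower membrane surface fixed with p-formaldehyde, crystal violet stained, counted in five random fields per filter. Mean ± SEM vs DMSO control.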

The species named for assay [5] is Homo sapiens. The conditions noted are these: 100 nM.
The species entered for assay [6] is Homo sapiens. As to conditions: 100 nM. This is another data set of the same source.
For assay [7], the species on record is Homo sapiens. As to conditions: 100 nM. This is another data set of the same source.
For assay [8], the species on record is Homo sapiens. As to conditions: 100 nM. This is another data set of the same source.
The species entered for assay [9] is Homo sapiens. As to conditions: 100 nM. The source holds these as a separate data set.
Assay [10] deals with E3 ubiquitin-protein ligase Mdm2 (Homo sapiens, UniProt Q00987). Put plainly: Displacement of p53 from MDM2 in human U87MG cells incubated for 10 mins by sandwich ELISA method. Format: cell-based.
In another assay the target is T1, Protein Mdm4 (Homo sapiens, UniProt O15151).
T1 sequence (O15151 whole entry): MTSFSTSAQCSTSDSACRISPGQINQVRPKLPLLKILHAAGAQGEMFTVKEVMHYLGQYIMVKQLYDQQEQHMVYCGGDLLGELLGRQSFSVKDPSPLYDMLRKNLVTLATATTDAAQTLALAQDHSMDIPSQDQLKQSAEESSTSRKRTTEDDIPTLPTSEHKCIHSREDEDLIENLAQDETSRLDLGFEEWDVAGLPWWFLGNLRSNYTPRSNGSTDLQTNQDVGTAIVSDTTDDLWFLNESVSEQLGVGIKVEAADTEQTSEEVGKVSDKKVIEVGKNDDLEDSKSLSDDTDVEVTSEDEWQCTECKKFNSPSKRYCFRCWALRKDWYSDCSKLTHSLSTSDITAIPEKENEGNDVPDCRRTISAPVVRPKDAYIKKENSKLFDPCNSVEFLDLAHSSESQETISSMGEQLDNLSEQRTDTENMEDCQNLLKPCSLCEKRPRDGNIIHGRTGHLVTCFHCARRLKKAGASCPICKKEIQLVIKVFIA
Put plainly: Displacement of p53 from MDM4 in human SHSY-5Y cells incubated for 10 mins by sandwich ELISA method. Format: cell-based.

Activity calls are given as the source filed them. The calls are words filed in the database; no cut-off is given here. Where only a bound is given, the exact number is not on record here.

We go through nine compounds from ChEMBL document CHEMBL4138308, “Simultaneous Targeting of RGD-Integrins and Dual Murine Double Minute Proteins in Glioblastoma Multiforme” (J Med Chem, 2018).

A word on the IC50: it is the concentration that gives 50% inhibition.

Chain of Integrin alpha-V/beta-3 (P05106 27-788 limits assumed): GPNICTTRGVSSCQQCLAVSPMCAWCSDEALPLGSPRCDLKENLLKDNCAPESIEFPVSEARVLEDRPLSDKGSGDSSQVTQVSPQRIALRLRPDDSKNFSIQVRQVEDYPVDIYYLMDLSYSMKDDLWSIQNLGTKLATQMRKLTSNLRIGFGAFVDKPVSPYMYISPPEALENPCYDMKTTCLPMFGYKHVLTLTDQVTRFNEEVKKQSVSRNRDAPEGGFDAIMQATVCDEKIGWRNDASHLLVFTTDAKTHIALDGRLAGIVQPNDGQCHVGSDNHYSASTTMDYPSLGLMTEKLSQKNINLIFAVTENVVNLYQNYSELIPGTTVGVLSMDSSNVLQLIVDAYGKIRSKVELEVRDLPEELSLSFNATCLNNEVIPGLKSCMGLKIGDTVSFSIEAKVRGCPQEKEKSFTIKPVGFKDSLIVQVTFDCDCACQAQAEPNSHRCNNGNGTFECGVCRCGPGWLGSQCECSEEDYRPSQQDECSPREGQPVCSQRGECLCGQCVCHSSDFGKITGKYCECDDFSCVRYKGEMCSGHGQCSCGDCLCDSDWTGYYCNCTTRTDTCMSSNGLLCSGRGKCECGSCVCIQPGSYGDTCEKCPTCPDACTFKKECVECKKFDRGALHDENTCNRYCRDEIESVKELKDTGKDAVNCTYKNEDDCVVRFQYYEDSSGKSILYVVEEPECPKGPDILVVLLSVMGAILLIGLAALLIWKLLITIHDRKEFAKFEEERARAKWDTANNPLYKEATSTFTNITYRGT
Chain of Integrin alpha-V/beta-3 (P06756 31-889 limits assumed): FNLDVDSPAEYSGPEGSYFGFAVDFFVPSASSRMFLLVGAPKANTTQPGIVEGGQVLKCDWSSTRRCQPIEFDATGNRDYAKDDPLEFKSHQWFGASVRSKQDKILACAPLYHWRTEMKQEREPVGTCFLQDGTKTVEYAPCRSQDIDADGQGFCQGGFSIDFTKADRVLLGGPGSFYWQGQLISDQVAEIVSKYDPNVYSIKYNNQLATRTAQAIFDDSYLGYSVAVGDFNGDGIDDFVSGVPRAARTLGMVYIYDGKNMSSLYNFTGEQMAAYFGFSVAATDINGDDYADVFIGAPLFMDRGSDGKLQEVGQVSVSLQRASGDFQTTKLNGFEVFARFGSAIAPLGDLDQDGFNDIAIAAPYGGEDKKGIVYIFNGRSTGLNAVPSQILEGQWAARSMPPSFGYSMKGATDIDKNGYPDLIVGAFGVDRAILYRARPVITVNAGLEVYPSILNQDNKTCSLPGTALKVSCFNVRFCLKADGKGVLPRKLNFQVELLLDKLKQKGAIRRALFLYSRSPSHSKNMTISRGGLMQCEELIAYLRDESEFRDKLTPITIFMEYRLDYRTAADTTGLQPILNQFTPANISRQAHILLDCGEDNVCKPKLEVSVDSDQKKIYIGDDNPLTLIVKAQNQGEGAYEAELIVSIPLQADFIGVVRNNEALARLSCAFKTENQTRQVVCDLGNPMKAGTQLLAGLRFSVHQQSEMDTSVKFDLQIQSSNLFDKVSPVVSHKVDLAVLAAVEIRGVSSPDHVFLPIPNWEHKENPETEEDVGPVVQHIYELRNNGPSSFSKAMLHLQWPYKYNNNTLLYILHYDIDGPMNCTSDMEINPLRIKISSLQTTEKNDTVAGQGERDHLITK
Chain of Integrin alpha-V/beta-3 (P06756 891-1048 limits assumed): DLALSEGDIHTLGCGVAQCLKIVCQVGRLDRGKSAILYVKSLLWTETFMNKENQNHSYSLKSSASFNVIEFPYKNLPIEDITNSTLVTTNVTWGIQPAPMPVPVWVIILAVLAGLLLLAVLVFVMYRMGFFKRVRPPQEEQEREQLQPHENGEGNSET
Chain of Integrin alpha-5/beta-1 (P05556 21-798 limits assumed): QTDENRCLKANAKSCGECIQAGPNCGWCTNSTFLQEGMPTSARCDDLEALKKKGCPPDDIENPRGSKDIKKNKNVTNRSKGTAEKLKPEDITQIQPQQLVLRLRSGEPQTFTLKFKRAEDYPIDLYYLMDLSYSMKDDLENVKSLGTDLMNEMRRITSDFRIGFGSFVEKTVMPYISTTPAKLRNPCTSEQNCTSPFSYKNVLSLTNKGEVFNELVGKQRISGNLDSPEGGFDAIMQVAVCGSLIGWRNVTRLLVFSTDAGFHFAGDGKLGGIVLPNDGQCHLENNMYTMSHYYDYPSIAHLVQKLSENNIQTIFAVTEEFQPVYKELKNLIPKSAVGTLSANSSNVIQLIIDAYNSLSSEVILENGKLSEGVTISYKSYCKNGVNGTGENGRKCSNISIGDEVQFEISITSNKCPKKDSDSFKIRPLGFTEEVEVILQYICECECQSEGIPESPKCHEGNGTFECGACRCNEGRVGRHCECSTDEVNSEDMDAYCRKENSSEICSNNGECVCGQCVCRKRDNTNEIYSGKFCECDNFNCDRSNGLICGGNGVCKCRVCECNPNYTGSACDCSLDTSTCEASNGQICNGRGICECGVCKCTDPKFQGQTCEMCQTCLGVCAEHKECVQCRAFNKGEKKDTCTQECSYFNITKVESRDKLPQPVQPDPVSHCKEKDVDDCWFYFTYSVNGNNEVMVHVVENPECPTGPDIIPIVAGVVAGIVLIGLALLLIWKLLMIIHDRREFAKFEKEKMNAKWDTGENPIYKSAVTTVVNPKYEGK
Chain of Integrin alpha-5/beta-1 (P08648 42-894 limits assumed): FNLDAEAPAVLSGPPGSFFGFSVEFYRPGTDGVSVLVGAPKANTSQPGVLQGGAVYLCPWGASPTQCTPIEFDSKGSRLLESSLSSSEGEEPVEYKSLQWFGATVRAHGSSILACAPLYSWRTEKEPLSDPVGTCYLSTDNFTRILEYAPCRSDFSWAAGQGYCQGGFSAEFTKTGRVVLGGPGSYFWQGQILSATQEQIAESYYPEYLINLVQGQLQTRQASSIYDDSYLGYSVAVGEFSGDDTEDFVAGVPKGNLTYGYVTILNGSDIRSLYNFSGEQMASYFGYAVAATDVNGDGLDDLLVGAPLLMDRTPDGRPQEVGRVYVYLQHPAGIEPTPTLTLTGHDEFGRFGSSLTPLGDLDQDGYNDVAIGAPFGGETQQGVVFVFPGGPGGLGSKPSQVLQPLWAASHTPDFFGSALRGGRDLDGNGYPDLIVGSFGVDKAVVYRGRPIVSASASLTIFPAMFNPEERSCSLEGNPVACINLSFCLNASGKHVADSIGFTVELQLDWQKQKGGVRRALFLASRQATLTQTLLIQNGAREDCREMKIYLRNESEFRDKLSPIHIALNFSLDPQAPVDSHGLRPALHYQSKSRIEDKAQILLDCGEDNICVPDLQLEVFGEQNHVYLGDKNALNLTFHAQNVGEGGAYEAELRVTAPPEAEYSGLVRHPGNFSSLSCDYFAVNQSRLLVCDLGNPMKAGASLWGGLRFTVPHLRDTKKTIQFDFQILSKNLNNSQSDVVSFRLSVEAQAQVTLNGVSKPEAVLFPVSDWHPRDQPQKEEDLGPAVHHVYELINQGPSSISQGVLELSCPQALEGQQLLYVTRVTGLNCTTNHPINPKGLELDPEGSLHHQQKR
Chain of Integrin alpha-5/beta-1 (P08648 895-1049 limits assumed): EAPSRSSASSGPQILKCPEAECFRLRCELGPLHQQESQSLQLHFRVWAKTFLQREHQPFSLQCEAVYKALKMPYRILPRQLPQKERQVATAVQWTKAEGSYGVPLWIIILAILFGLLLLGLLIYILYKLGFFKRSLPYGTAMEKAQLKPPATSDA
Chain of E3 ubiquitin-protein ligase Mdm2 (Q00987 whole entry): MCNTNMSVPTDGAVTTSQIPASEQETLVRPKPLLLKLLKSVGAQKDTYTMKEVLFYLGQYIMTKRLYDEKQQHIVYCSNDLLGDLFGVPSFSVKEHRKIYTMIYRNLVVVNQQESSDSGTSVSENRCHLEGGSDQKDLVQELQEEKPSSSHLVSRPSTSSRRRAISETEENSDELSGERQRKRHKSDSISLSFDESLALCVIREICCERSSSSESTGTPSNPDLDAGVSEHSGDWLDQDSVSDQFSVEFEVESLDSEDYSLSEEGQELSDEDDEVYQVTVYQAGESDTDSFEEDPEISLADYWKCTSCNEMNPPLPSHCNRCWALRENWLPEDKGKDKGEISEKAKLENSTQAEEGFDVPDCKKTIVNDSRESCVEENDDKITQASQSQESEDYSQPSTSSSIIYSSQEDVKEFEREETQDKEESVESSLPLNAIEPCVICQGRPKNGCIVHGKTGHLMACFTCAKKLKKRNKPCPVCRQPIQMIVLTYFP

With `N=C(N)Nc1cccc(C(=O)NCC(=O)N[C@@H](CC(=O)O)C(=O)NC(c2ccccc2)c2ccccc2)c1`, the figures for the half-inhibitory concentration (IC50) on Integrin alpha-5/beta-1, at Integrin alpha-V/beta-3 and in the assay with U-87 MG [1] were 22 nM, 1.4 nM and 116 nM, respectively. Moreover, in the assay on T98G [2], the outcome was Active. The result in the assay on T98G [3] was inactive. The same compound displayed an Activity in the assay with U-87 MG [4] of 80%. Also, the inhibition entry in the assay listed under Homo sapiens [5], in the assay listed under Homo sapiens [6], in the assay filed under Homo sapiens [8] and in the assay listed under Homo sapiens [9] was “Active” in each case. Besides, the inhibition result in the assay filed under Homo sapiens [7] was “inactive”.
In the case of `N=C(N)Nc1cccc(C(=O)NCC(=O)N[C@@H](CC(=O)O)C(=O)NCc2ccccc2)c1`, the IC50 is 31 nM on Integrin alpha-5/beta-1, 0.79 nM at Integrin alpha-V/beta-3 and over 1000 nM in assay [10].
Turning to `N=C(N)Nc1cccc(C(=O)NCC(=O)N[C@@H](CC(=O)O)C(=O)NCc2ccc(-c3ccccc3)cc2)c1`, the IC50 is 41 nM at Integrin alpha-5/beta-1, 1.7 nM on Integrin alpha-V/beta-3 and over 1000 nM at Protein Mdm4.
As to `N=C(N)Nc1cccc(C(=O)NCC(=O)N[C@@H](CC(=O)O)C(=O)NCCc2ccc3ccccc3c2)c1`, the IC50 on Integrin alpha-5/beta-1 is 76 nM; at Integrin alpha-V/beta-3, 2.2 nM.
For `N=C(N)Nc1cccc(C(=O)NCC(=O)N[C@@H](CC(=O)O)C(=O)NCCc2c[nH]c3ccccc23)c1`, the IC50 is 36 nM on Integrin alpha-5/beta-1, 4 nM on Integrin alpha-V/beta-3 and over 1000 nM on Protein Mdm4.
In the case of `C[C@H](NC(=O)[C@H](CC(=O)O)NC(=O)CNC(=O)c1cccc(NC(=N)N)c1)c1ccccc1`, the values for the IC50 at Integrin alpha-5/beta-1 and on Integrin alpha-V/beta-3 were 20 nM and 0.91 nM, respectively.
Take `COc1ccc(CNC(=O)[C@H](CC(=O)O)NC(=O)CNC(=O)c2cccc(NC(=N)N)c2)cc1`: the IC50 at Integrin alpha-5/beta-1 is 40 nM; on Integrin alpha-V/beta-3, 1.2 nM; at Protein Mdm4, over 1000 nM.
For the compound `N=C(N)Nc1cccc(C(=O)NCC(=O)N[C@@H](CC(=O)O)C(=O)NCCc2ccccc2)c1`, the values for the IC50 at Integrin alpha-5/beta-1 and on Integrin alpha-V/beta-3 were 28 nM and 2.8 nM, respectively.
As to `N=C(N)Nc1cccc(C(=O)NCC(=O)N[C@@H](CC(=O)O)C(=O)Nc2ccccc2)c1`, the IC50 on Integrin alpha-5/beta-1 was 13 nM; on Integrin alpha-V/beta-3 it was 0.21 nM; in [10], over 1000 nM; on Protein Mdm4, over 1000 nM.
